Source: PubChem
NPY-Y1 antag = NPY-Y1 (human) receptor antagonism; HEK293-CNG Y1 cells, membrane potential fluorescence; NPY at EC95, then isoproterenol; inhibition, % at 3.6 µM; actives 1% (n = 200,000); AID 1040;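 active = inhibition above the campaign mean inhibition of all tested compounds plus 3 SD, cut at about 20% in these data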;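 also: 0% = DMSO wells given NPY plus isoproterenol and 100% = isoproterenol alone without NPY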
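Benchmarks – high control isoproterenol alone, low control NPY with isoproterenol · Material – HEK293 Y1/CNG channel cell line · Times – dye 3 h, compound 60 min room temperature, stimulation 45 min · Probe or stimulus – NPY (25 nM), isoproterenol (1 µM), Ro 20-1724 (25 µM) · Evaluation – % inhibition of NPY effect · Signal – fluorescence, membrane potential probe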
NPY2 pot ag = human NPY-Y2 potentiation or agonism, primary screen; cells expressing NPY-Y2, potentiator/agonist read-out; activation, % at 3.6 µM; actives 0.45% (n = 220,000); P49146; in the data active = activation above about 27%;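 also: cells stimulated with NPY near EC25 plus isoproterenol at EC100; 0% = vehicle plus submaximal agonist and 100% = vehicle plus saturating agonist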
Target sequence (P49146 whole entry, looked up): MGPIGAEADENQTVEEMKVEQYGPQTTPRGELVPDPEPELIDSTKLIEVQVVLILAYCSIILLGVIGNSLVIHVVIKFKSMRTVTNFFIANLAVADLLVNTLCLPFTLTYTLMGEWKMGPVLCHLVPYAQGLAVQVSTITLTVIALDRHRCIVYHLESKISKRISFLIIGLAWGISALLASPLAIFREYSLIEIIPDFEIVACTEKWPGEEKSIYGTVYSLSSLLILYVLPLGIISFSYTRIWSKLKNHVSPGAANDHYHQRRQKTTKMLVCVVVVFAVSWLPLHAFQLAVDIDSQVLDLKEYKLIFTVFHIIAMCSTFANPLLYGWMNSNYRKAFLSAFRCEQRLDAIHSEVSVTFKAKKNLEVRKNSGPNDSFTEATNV
WT yeast gro inh = growth inhibition of WT yeast, mitochondrial fusion screen. mitochondrial fusion phenotypic screen, WT strain. inhibition, % at 10 µM. actives 2.1% (n = 190,000); in the data active = inhibition above about 58%; tested in S. cerevisiae
NPY-Y2 antag = NPY-Y2 (human) receptor antagonism; P49146; NPY-Y2 expressing cells, antagonist mode; inhibition, % at 2.7 µM; actives 0.99% (n = 140,000); in the data active = inhibition above about 17%;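 also: 0% = vehicle with agonist challenge and 100% = reference antagonist with challenge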
NPY1 pot ag = potentiators or agonists of human neuropeptide Y receptor Y1 | P25929 | NPY-Y1 expressing cells, potentiator/agonist activation | activation, % at 3.6 µM | actives 0.37% (n = 220,000); in the data active = activation above about 33%, passing the limit was not always enough;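 also: cells stimulated with NPY at EC10 then isoproterenol at EC100; 0% = low agonist plus stimulus and 100% = saturating agonist plus stimulus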
RAM inhibit = blocks the yeast RAM network; S. cerevisiae dse1pr::URA3 reporter, 5-FOA growth OD615, 2 d; analog-sensitive cbk1-as2 kinase mutant strain; inhibition, % at 50 µM; actives 1.8% (n = 190,000);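 active = inhibition above a set limit, 3 SD over mean compound inhibition, cut at about 8.4% in these data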;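 also: 0% = DMSO-only wells with no growth and 100% = 10 µM 1-NA-PP1 full growth; inhibition rescues growth on 5-FOA so higher OD means more RAM inhibition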
Starred values were filed as active, the others as inactive; nt = no result shown. This is a sample that favours compounds with a hit; in the whole collection about 4.9% have one here.

SMILES	NPY-Y1 antag	NPY2 pot ag	WT yeast gro inh	NPY-Y2 antag	NPY1 pot ag	RAM inhibit
C/C(CCC(C)C)=N\NC(=S)NCc1ccccc1	8	-4	60*	nt	0	1
O=C(Nc1ccc(F)cc1)N1CCOCC1	-2	12	33	1	-11	2
COc1ccc(-c2nc3n(c(=O)c2C#N)CCS3)cc1	-4	11	-1	nt	-3	2
Cc1cc(=O)oc2cc(OCC(=O)Nc3nnc(C(C)C)s3)ccc12	8	14	-7	1	7	5
Cc1ccc(OCc2nnc(SCc3ccc(C#N)cc3)n2-c2ccc(C)cc2)cc1	13	1	46	4	9	8.5*
CCc1ccc(NC(=O)C(NS(=O)(=O)c2cccc3nsnc23)c2ccccc2)cc1 (configuration not stated)	-5	10	17	4	6	9.1*
Cc1cc(C)c(S(=O)(=O)Nc2ccccc2C(=O)OCC(=O)NCc2ccccc2)c(C)c1	-3	2	-20	nt	10	8.7*
Cc1nn(CC(O)CN2c3ccccc3Sc3ccccc32)c(C)c1Br (configuration not stated)	-6	23	91*	-4	17	3
CC1(C)CC(=O)c2c(O)cc(OCc3ccc([N+](=O)[O-])cc3)cc2O1	4	2	83*	2	16	7
N#CCSc1nc2ccccc2c(=O)n1C1CCCCC1	21*	-3	2	nt	1	2
O=C(C1CSC2(c3ccc(F)cc3)CCC(=O)N12)N1CCCCCC1 (configuration not stated)	1	9	6	-1	24	1
COc1ccc(-n2c(-c3ccc(Br)cc3)c[n+]3c2CCc2ccccc2-3)cc1	59*	-5	35	25*	-98	2
Cn1c(=O)c(=O)n(C)c2cc(S(=O)(=O)Nc3ccc(OC(F)(F)F)cc3)ccc21	-4	0	4	1	-31	3
CCN(Cc1ccccc1)c1ccc(/C=N/N2CCOCC2)cc1	-1	-2	2	2	4	0
O=C(O)/C=C/C(=O)N(Cc1ccccc1)Cc1ccco1	0	8	-3	-1	18	-1
COC(=O)c1ccc(N2CCCCC2)c(NS(=O)(=O)c2ccc(C)cc2)c1	5	-1	52	6	-32	11*
CCOc1ccccc1NC(=O)C(OC(=O)c1ccc(O)cc1)c1ccccc1 (configuration not stated)	7	8	77*	5	-6	5
CCOC(=O)NC(c1ccc(C(C)C)cc1)C(Cl)(Cl)Cl (configuration not stated)	-3	-6	69*	2	-19	3
COCCCNC(=O)CCn1c(=O)c2ccccc2n(Cc2cccc([N+](=O)[O-])c2)c1=O	1	4	-12	nt	-1	4
O=C(Cn1nc(-c2ccccc2Cl)ccc1=O)Nc1ccccc1-c1ccccc1	4	-5	67*	nt	26	3
CC(=O)Nc1ccc(C(=O)Nc2ccc(S(=O)(=O)NCC3CCCO3)cc2)cc1 (configuration not stated)	3	0	4	4	10	1
Cc1ccc(SCCNC(=O)/C=C/c2ccc([N+](=O)[O-])cc2)cc1	6	-14	25	9	-45	1
O=C1CCC(/C=C/c2ccccc2)=NN1Cc1ccccc1	10	-19	9	nt	-20	0
O=c1[nH]c(Cc2ccccn2)nc2scc(-c3ccc(Cl)cc3)c12	-8	11	2	nt	25	0
CCc1ccc(NC(=S)N(Cc2cccnc2)Cc2ccco2)cc1	4	-3	8	nt	13	0
COc1ccc(/C=N/NC(=O)c2nc(-c3ccccc3)cc(-c3ccccc3)n2)cc1O	9	-29	36	11	-19	4
COc1ccc(CCNC(=O)c2ccc(-c3cccc([N+](=O)[O-])c3)o2)cc1OC	15	-10	18	nt	-1	2
CCCOc1ccc(Cc2c(Cl)nc(SC)nc2OC)cc1	3	9	38	6	12	0
CC(C)(C)c1ccc(C(=O)N/N=C2\C3CN4CCN(C3)CC2(c2ccccc2)C4)cc1	3	-12	98*	2	-16	0
CCCCn1c(-c2csc(CCC)c2)n[nH]c1=S	6	-16	73*	nt	-8	-1
